Experimental data from paper PMC6262783 (International Journal for Parasitology: Drugs and Drug …, 2018).
Entries after “also recorded” stand apart in the source; their conditions may differ.

How the values were obtained:
RH T. gondii = assay: T. gondii growth inhibition in vitro screen, RH-dTom strain; format: cell-based, Toxoplasma gondii; details: for activity against RH T. gondii (in words): primary screen
Outline: (§1)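 HFF (~20,000/well) were grown to confluence, then infected with dTomato-expressing tachyzoites: RH 2000/well for 24 h, or PRU 8000/well for 48 h, at 37 °C. Medium was replaced and test compound in DMSO added at 0–100 µM in duplicate, with pyrimethamine as positive control. Fluorescence (ex 530/25, em 590/25) was read over 5 days; IC50 was the concentration halving RFU at day 5.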

[1] = system: human foreskin fibroblasts (HFF); assay: Mammalian cell cytotoxicity screen; format: cell-based; details: Fibroblast, 24 h, read-out: HFF IC50
Outline: (§2)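 HFF and U-20S were kept in DMEM with 10% heat-inactivated bovine serum, 2 mM L-glutamine, penicillin/streptomycin, 10% Medium 199 and gentamicin, at 36.5 °C with 5% CO2. Confluent cells (~20,000/well plated) were treated with 0–100 µM test compound for 24 h in duplicate. Alamar Blue (0.5 mM resazurin, 4 h, 37 °C) was read at ex 530/25, em 590/25; untreated cells defined 100% viability.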

[2] = system: Salmonella typhimurium (TA100 strain); assay: Bacterial reverse mutation assay; format: cell-based; details: 0.75 μM (ca. 3x average T. gondii IC50)
[3] = Kinetic aqueous solubility by nephelometry; format: physicochemical; details: PBS pH 6.5, pH 6.5, aqueous buffer, kinetic from dmso stock
Outline: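 Kinetic solubility was determined by nephelometry after 30 min at room temperature. A solubility range was reported.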

[4] = system: murine macrophages (NR-9456); assay: Mammalian cell cytotoxicity screen; format: cell-based; details: Mus musculus, Macrophage, 24 h, read-out: NR-9456 IC50
Outline: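 Murine macrophages NR-9456 were maintained with added 1 mM sodium pyruvate and plated at ~20,000/well to confluence. They were exposed to 0–100 µM test compound for 24 h in duplicate. Resazurin (0.5 mM) was added for 4 h at 37 °C with 5% CO2, and fluorescence was read at ex 530/25, em 590/25. Viability was normalised to no-compound wells (100%).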

PRU T. gondii = assay: T. gondii growth inhibition in vitro screen, PRU-dTom strain; format: cell-based, Toxoplasma gondii; details: for IC50: Toxoplasma gondii, 120 h, read-out: PRU T. gondii IC50; for activity against PRU T. gondii (in words): PRU strain
Outline: as §1

[5] = system: human embryonic kidney cells (HEK-293); assay: Mammalian cell cytotoxicity screen; format: cell-based; details: HEK293, 24 h, read-out: HEK293 IC50
Outline: (§3)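 HEK-293 and HC-04 were kept in DMEM with 10% heat-inactivated bovine serum, 2 mM L-glutamine, penicillin/streptomycin and gentamicin (no Medium 199), at 36.5 °C with 5% CO2. Cells (~20,000/well) were grown to confluence, then treated with 0–100 µM test compound for 24 h in duplicate. Alamar Blue (0.5 mM resazurin, 4 h, 37 °C) was read at ex 530/25, em 590/25; viability was relative to untreated cells (100%).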

[6] = Metabolic stability in human liver microsomes; format: in vitro ADME
Outline: (§4)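 Test compound (1 µM) was incubated with human or mouse liver microsomes (0.4 mg/mL protein) at 37 °C. Reactions were started with an NADPH-regenerating system and quenched at 2, 30 and 60 min. Remaining compound was quantified by LCMS to derive half-life, in vitro intrinsic clearance and predicted hepatic extraction ratio.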

[7] = system: human liver cells (HC-04); assay: Mammalian cell cytotoxicity screen; format: cell-based; details: HC04, 24 h, read-out: HCO4 IC50
Outline: as §3

[8] = system: human osteosarcoma cells (U-20S); assay: Mammalian cell cytotoxicity screen; format: cell-based; details: U2OS, 24 h, read-out: U2OS IC50
Outline: as §2

ME49 strain T. gondii = assay: In vivo survivorship challenge in murine model; design: species or system Toxoplasma gondii
Outline: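 Female Swiss Webster mice, 2 months old, were infected intraperitoneally with 5000 ME49 tachyzoites. Dosing started simultaneously: test compound 5 mg/kg (n = 10), pyrimethamine 5 mg/kg (n = 20) or solvent (n = 24), IP once daily for 10 days. Vehicle was 5% DMSO, 47.5% propylene glycol, 47.5% Kollisolv. Mice were weighed daily; survival was followed over 40 d by Kaplan-Meier.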

[9] = Metabolic stability in mouse liver microsomes; format: in vitro ADME
Outline: as §4

[10] = system: RH-dTom tachyzoites in pre-treated HFF cells; assay: Host cell; format: cell-based, Toxoplasma gondii
Outline: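 HFF were grown to confluence in 96-well plates and exposed to 10 µM test compound for 24 h at 37 °C, in triplicate. Cells were washed twice with D10 medium, then infected with RH-dTom tachyzoites. Parasite growth was followed by fluorescence for 5 days post-infection and expressed relative to control.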

T. gondii = details: ref Sanford et al., 2018; cited from earlier work
RH-dTom tachyzoites = assay: Extracellular parasite pre-treatment assay; format: cell-based; details: Toxoplasma gondii, read-out: parasite growth, % of control
Outline: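 RH-dTom tachyzoites were isolated from culture and resuspended in D10 medium at 10e6/mL. They were exposed to 10 µM test compound for 4 h, then centrifuged and washed twice. Confluent HFF in 96-well plates were infected with 2000 treated tachyzoites per well. Parasite growth was read by fluorescence at 5 days post-infection and expressed relative to control.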

human albumin = human albumin (Homo sapiens, UniProt P02768); assay: Chromatography-based protein binding; format: in vitro ADME; details: estimated by chromatographic method, human albumin column
Chain of human albumin (P02768 25-609): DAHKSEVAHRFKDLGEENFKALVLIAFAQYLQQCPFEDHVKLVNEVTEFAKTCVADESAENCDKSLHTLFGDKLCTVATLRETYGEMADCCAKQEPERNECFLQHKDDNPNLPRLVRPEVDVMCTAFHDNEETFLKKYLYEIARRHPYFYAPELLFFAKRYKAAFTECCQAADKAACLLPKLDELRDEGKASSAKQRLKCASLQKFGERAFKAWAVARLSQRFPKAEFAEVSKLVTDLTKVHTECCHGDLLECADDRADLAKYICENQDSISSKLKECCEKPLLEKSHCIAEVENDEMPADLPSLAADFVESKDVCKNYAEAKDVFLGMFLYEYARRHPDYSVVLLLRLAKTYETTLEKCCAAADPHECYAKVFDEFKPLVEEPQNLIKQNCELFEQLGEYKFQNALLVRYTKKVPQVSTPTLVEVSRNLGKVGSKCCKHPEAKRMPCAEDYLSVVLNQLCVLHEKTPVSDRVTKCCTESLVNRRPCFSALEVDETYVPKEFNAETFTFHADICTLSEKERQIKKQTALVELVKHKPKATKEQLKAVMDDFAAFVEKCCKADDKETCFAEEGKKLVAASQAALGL
Outline: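 Plasma protein binding was estimated chromatographically on a human albumin column. Retention was correlated against a standard series of compounds with known cPPB values.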

CC1(C)CC(=NNC(=O)c2ccncc2)CC(C)(C)C1=O [KGW73, N'-(3,3,5,5-tetramethyl-4-oxocyclohexylidene)isonicotinohydrazide]
activity against RH T. gondii (in words) (RH T. gondii; RH strain): inactive
IC50 [1]: > 100 µM

CC(C)(C)C1=CC(=NNc2ccc([N+](=O)[O-])cc2[N+](=O)[O-])C=C(C(C)(C)C)C1=O [KGW59, 2,6-di-tert-butyl-4-(2-(2,4-dinitrophenyl)hydrazineylidene)cyclohexa-2,5-dien-1-one]
Ames Assay [2]: neither compound was mutagenic; also recorded: Negative
solubility kinetic at 30 min [3]: < 1.6 µg/mL
IC50 [4]: > 100 µM
IC50 (PRU T. gondii): 1.4 µM
IC50 [5]: > 100 µM
IC50 [1]: > 100 µM
Predicted EH [6]: 0.38
half-life at 1 μM [6]: 1.85 h
microsomal CLint at 1 μM [6]: 16 µL/min/mg
IC50 [7]: > 100 µM
IC50 [8]: > 100 µM
survivorship (in words) (ME49 strain T. gondii): significantly increased survivorship
Predicted EH [9]: 0.50
half-life at 1 μM [9]: 0.617 h
microsomal CLint at 1 μM [9]: 46 µL/min/mg
activity at 10 µM ([10]; Toxoplasma gondii, HFF, read-out: parasite growth, % of control): 30.2%

CCOc1ccc(C(=O)NN=C2C=C(C(C)(C)C)C(=O)C(C(C)(C)C)=C2)cc1 [KGW64, N'-(3,5-di-tert-butyl-4-oxocyclohexa-2,5-dien-1-ylidene)-4-ethoxybenzohydrazide]
activity against PRU T. gondii (in words) (PRU T. gondii): only weakly active

CC(C)(C)C1=CC(=NNC(=O)c2ccc(O)cc2)C=C(C(C)(C)C)C1=O [KGW43, N'-(3,5-di-tert-butyl-4-oxocyclohexa-2,5-dien-1-ylidene)-4-hydroxybenzohydrazide]
IC50 [1]: > 100 µM

CC(C)(C)C1=CC(=NNC(=O)c2cccnc2)C=C(C(C)(C)C)C1=O [KGW65, N'-(3,5-di-tert-butyl-4-oxocyclohexa-2,5-dien-1-ylidene)nicotinohydrazide]
activity against PRU T. gondii (in words) (PRU T. gondii): completely inactive

CC(C)(C)C1=CC(=NNC(=O)c2c[nH]cn2)C=C(C(C)(C)C)C1=O [KGW45, N'-(3,5-di-tert-butyl-4-oxocyclohexa-2,5-dien-1-ylidene)-1H-imidazole-4-carbohydrazide]
activity against RH T. gondii (in words) (RH T. gondii; RH strain): significantly weakened
IC50 [1]: > 100 µM

CC(C)(C)C1=CC(=NNC(=O)c2ccc(C#N)cc2)C=C(C(C)(C)C)C1=O [KGW54, 4-cyano-N'-(3,5-di-tert-butyl-4-oxocyclohexa-2,5-dien-1-ylidene)benzohydrazide]
IC50 (RH T. gondii; read-out: RH T. gondii IC50, RH-dTom tachyzoites in HFF, fluorescence, day 5): 1.2 µM
IC50 (PRU T. gondii): 2.2 µM
IC50 [1]: > 100 µM

Cc1ccc(C(=O)ON=C2C=C(C(C)(C)C)C(=O)C(C(C)(C)C)=C2)cc1 [KGW72, 2,6-di-tert-butyl-4-(((4-methylbenzoyl)oxy)imino)cyclohexa-2,5-dien-1-one]
reduction of potency relative to KG8 (RH T. gondii; RH strain): 6 fold
IC50 [1]: > 100 µM

CC(C)(C)C1=CC(=NNC(=O)C2CCCCC2)C=C(C(C)(C)C)C1=O [KGW66, N'-(3,5-di-tert-butyl-4-oxocyclohexa-2,5-dien-1-ylidene)cyclohexanecarbohydrazide]
activity against RH T. gondii (in words) (RH T. gondii; RH strain): abolished activity

NNC(=O)c1ccncc1 [isoniazid]
activity against T. gondii in vitro (in words) (T. gondii): inactive

CC(C)(C)C1=CC(=NNC(=O)c2ccc([N+](=O)[O-])cc2)C=C(C(C)(C)C)C1=O [KGW44, N'-(3,5-di-tert-butyl-4-oxocyclohexa-2,5-dien-1-ylidene)-4-nitrobenzohydrazide]
Ames Assay [2]: neither compound was mutagenic; also recorded: Negative
solubility kinetic at 30 min [3]: < 1.6 µg/mL
IC50 [4]: > 100 µM
IC50 (PRU T. gondii): 0.99 µM
IC50 [5]: > 100 µM
IC50 [1]: > 100 µM
Predicted EH [6]: 0.45
half-life at 1 μM [6]: 1.38 h
microsomal CLint at 1 μM [6]: 21 µL/min/mg
IC50 [7]: > 100 µM
activity at 10 µM (RH-dTom tachyzoites): 60.3%
IC50 [8]: > 100 µM
cPPB (% Bound) (human albumin): 84.3 % Bound
half-life at 1 μM [9]: 0.15 h
microsomal CLint at 1 μM [9]: 99 µL/min/mg
parasite growth, % of control ([10]; HFF pre-treated 10 μM 24 h, washed, then infected, 5 days post-infection): no significant change in growth

Cc1ccc(C(=O)NN=C2C=C(C(C)(C)C)C(=O)C(C(C)(C)C)=C2)cc1 [KGW42, N'-(3,5-di-tert-butyl-4-oxocyclohexa-2,5-dien-1-ylidene)-4-methylbenzohydrazide]
IC50 [1]: > 100 µM

CC(C)(C)C1=CC(=NNC(=O)c2ccccc2)C=C(C(C)(C)C)C1=O [KGW15, N'-(3,5-di-tert-butyl-4-oxocyclohexa-2,5-dien-1-ylidene)benzohydrazide]
IC50 [1]: > 100 µM
